Measured values reported in ChEMBL document CHEMBL1133591, “Potent derivatives of glucagon-like peptide-1 with pharmacokinetic properties suitable for once daily administration” (J Med Chem, 2000).
Numbered stars: 1 amine (or outer) side, 2 acyl side, 3 side chain; on linkers, the order of the positions; unused ones are H or OH. Square brackets hold non-standard residues; d marks the D form. Side chains are listed from the residue outwards. Peptide text beside a SMILES is read from it. * marks the point of attachment. ξ: configuration not given here. X2 = CCCCCCCCCCCCCC(CCCCC(=O)*)C(=O)O; ξγGlu = O=C(O)C(CCC(=O)[*:2])N[*:1]; Stearoyl = CCCCCCCCCCCCCCCCCC(=O)*; Palmitoyl = CCCCCCCCCCCCCCCC(=O)*; ξK = NCCCCC(N)C(=O)O

Biological target: Glucagon-like peptide 1 receptor (Homo sapiens, UniProt P43220)
Sequence (P43220 whole entry): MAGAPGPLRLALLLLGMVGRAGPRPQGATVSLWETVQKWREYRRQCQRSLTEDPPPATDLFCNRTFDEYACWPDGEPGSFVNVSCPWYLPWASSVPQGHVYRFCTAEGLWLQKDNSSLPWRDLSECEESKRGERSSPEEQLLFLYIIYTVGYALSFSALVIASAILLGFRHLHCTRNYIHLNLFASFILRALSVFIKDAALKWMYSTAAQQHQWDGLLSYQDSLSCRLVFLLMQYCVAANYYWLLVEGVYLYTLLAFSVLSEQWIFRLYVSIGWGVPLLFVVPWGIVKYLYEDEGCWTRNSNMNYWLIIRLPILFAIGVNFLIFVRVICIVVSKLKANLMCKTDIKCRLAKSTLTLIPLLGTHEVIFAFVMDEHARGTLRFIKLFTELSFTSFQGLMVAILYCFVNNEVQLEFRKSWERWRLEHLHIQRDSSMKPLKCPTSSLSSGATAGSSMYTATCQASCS
Experiment: Potency measured using recombinant human GLP-1 receptor expressed in Baby Hamster Kidney (BHK)cells
Format: cell-based
Details: not given

EC50 | Structure (SMILES)
0.121 nM | CCCCCCCCCCCCCCCC(=O)NC(CCC(=O)NCCCC[C@H](NC(=O)[C@@H](NC(=O)[C@H](CC(C)C)NC(=O)[C@H](Cc1c[nH]c2ccccc12)NC(=O)[C@H](C)NC(=O)[C@@H](NC(=O)[C@H](Cc1ccccc1)NC(=O)[C@H](CCC(=O)O)NC(=O)[C@H](CCCN=C(N)N)NC(=O)[C@H](C)NC(=O)[C@H](C)NC(=O)[C@H](CCC(N)=O)NC(=O)CNC(=O)[C@H](CCC(=O)O)NC(=O)[C@H](CC(C)C)NC(=O)[C@H](Cc1ccc(O)cc1)NC(=O)[C@H](CO)NC(=O)[C@H](CO)NC(=O)[C@@H](NC(=O)[C@H](CC(=O)O)NC(=O)[C@H](CO)NC(=O)[C@@H](NC(=O)[C@H](Cc1ccccc1)NC(=O)[C@@H](NC(=O)CNC(=O)[C@H](CCC(=O)O)NC(=O)[C@H](C)NC(=O)[C@@H](N)Cc1c[nH]cn1)[C@@H](C)O)[C@@H](C)O)C(C)C)[C@@H](C)CC)C(C)C)C(=O)NCC(=O)N[C@@H](CCCCN=C(N)N)C(=O)NCC(=O)O)C(=O)O (stereo partly specified)
0.21 nM | CCCCCCCCCCCCCC(CCCCC(=O)NCCCC[C@H](NC(=O)CNC(=O)[C@H](CCCN=C(N)N)NC(=O)[C@@H](NC(=O)[C@H](CC(C)C)NC(=O)[C@H](Cc1c[nH]c2ccccc12)NC(=O)[C@H](C)NC(=O)[C@@H](NC(=O)[C@H](Cc1ccccc1)NC(=O)[C@H](CCC(=O)O)NC(=O)[C@H](CCCN=C(N)N)NC(=O)[C@H](C)NC(=O)[C@H](C)NC(=O)[C@H](CCC(N)=O)NC(=O)CNC(=O)[C@H](CCC(=O)O)NC(=O)[C@H](CC(C)C)NC(=O)[C@H](Cc1ccc(O)cc1)NC(=O)[C@H](CO)NC(=O)[C@H](CO)NC(=O)[C@@H](NC(=O)[C@H](CC(=O)O)NC(=O)[C@H](CO)NC(=O)[C@@H](NC(=O)[C@H](Cc1ccccc1)NC(=O)[C@@H](NC(=O)CNC(=O)[C@H](CCC(=O)O)NC(=O)[C@H](C)NC(=O)[C@@H](N)Cc1c[nH]cn1)[C@@H](C)O)[C@@H](C)O)C(C)C)[C@@H](C)CC)C(C)C)C(=O)NCC(=O)O)C(=O)O (stereo partly specified) (H-HAEGTFTSDVSSYLEGQAAREFIAWLVRGK(X2)G-OH)
0.116 nM | CCCCCCCCCCCCCCCCCC(=O)NC(CCC(=O)NCCCC[C@H](NC(=O)CNC(=O)[C@H](CCCN=C(N)N)NC(=O)[C@@H](NC(=O)[C@H](CC(C)C)NC(=O)[C@H](Cc1c[nH]c2ccccc12)NC(=O)[C@H](C)NC(=O)[C@@H](NC(=O)[C@H](Cc1ccccc1)NC(=O)[C@H](CCC(=O)O)NC(=O)[C@H](CCCN=C(N)N)NC(=O)[C@H](C)NC(=O)[C@H](C)NC(=O)[C@H](CCC(N)=O)NC(=O)CNC(=O)[C@H](CCC(=O)O)NC(=O)[C@H](CC(C)C)NC(=O)[C@H](Cc1ccc(O)cc1)NC(=O)[C@H](CO)NC(=O)[C@H](CO)NC(=O)[C@@H](NC(=O)[C@H](CC(=O)O)NC(=O)[C@H](CO)NC(=O)[C@@H](NC(=O)[C@H](Cc1ccccc1)NC(=O)[C@@H](NC(=O)CNC(=O)[C@H](CCC(=O)O)NC(=O)[C@H](C)NC(=O)[C@@H](N)Cc1c[nH]cn1)[C@@H](C)O)[C@@H](C)O)C(C)C)[C@@H](C)CC)C(C)C)C(=O)NCC(=O)O)C(=O)O (stereo partly specified) (H-HAEGTFTSDVSSYLEGQAAREFIAWLVRGK([ξγGlu-Stearoyl])G-OH)
0.0363 nM | CCCCCCCCCCCCCCCC(=O)NC(CCC(=O)NCCCC[C@H](NC(=O)[C@H](CCCN=C(N)N)NC(=O)[C@H](C)NC(=O)[C@H](C)NC(=O)[C@H](CCC(N)=O)NC(=O)CNC(=O)[C@H](CCC(=O)O)NC(=O)[C@H](CC(C)C)NC(=O)[C@H](Cc1ccc(O)cc1)NC(=O)[C@H](CO)NC(=O)[C@H](CO)NC(=O)[C@@H](NC(=O)[C@H](CC(=O)O)NC(=O)[C@H](CO)NC(=O)[C@@H](NC(=O)[C@H](Cc1ccccc1)NC(=O)[C@@H](NC(=O)CNC(=O)[C@H](CCC(=O)O)NC(=O)[C@H](C)NC(=O)[C@@H](N)Cc1c[nH]cn1)[C@@H](C)O)[C@@H](C)O)C(C)C)C(=O)N[C@@H](Cc1ccccc1)C(=O)N[C@H](C(=O)N[C@@H](C)C(=O)N[C@@H](Cc1c[nH]c2ccccc12)C(=O)N[C@@H](CC(C)C)C(=O)N[C@H](C(=O)N[C@@H](CCCN=C(N)N)C(=O)NCC(=O)N[C@@H](CCCN=C(N)N)C(=O)NCC(=O)O)C(C)C)[C@@H](C)CC)C(=O)O (stereo partly specified) (H-HAEGTFTSDVSSYLEGQAARK([ξγGlu-Palmitoyl])FIAWLVRGRG-OH)
0.213 nM | CCCCCCCCCCCCCCCCCC(=O)NC(CCC(=O)NCCCCC(NC(=O)[C@H](CCC(=O)O)NC(=O)[C@H](CCCN=C(N)N)NC(=O)CNC(=O)[C@H](CCCN=C(N)N)NC(=O)[C@@H](NC(=O)[C@H](CC(C)C)NC(=O)[C@H](Cc1c[nH]c2ccccc12)NC(=O)[C@H](C)NC(=O)[C@@H](NC(=O)[C@H](Cc1ccccc1)NC(=O)[C@H](CCC(=O)O)NC(=O)[C@H](CCCN=C(N)N)NC(=O)[C@H](C)NC(=O)[C@H](C)NC(=O)[C@H](CCC(N)=O)NC(=O)CNC(=O)[C@H](CCC(=O)O)NC(=O)[C@H](CC(C)C)NC(=O)[C@H](Cc1ccc(O)cc1)NC(=O)[C@H](CO)NC(=O)[C@H](CO)NC(=O)[C@@H](NC(=O)[C@H](CC(=O)O)NC(=O)[C@H](CO)NC(=O)[C@@H](NC(=O)[C@H](Cc1ccccc1)NC(=O)[C@@H](NC(=O)CNC(=O)[C@H](CCC(=O)O)NC(=O)CNC(=O)[C@@H](N)Cc1c[nH]cn1)[C@@H](C)O)[C@@H](C)O)C(C)C)[C@@H](C)CC)C(C)C)C(=O)O)C(=O)O (stereo partly specified) (H-HGEGTFTSDVSSYLEGQAAREFIAWLVRGRE[ξK]([ξγGlu-Stearoyl])-OH)

System: not listed separately
Experiment: Plasma half life was determined in pigs
Format: ADME, organism-based, Sus scrofa
Details: pig
In short: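 Landrace × Duroc × Yorkshire pigs, 25–50 kg, two per compound; single sc dose, 0.5 nmol/kg for analogues, 15 nmol/kg for GLP-1. Jugular catheter blood at 0–72 h, extra early samples for GLP-1; EDTA/aprotinin/bacitracin-stabilized plasma. Unextracted plasma assayed by N-terminal-specific GLP-1 radioimmunoassay against spiked pig-plasma calibrators; half-life calculated per pig, reported as mean ± SD.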

half-life | Structure (SMILES)
13 h | CCCCCCCCCCCCCCCC(=O)NC(CCC(=O)NCCCC[C@H](NC(=O)[C@@H](NC(=O)[C@H](CC(C)C)NC(=O)[C@H](Cc1c[nH]c2ccccc12)NC(=O)[C@H](C)NC(=O)[C@@H](NC(=O)[C@H](Cc1ccccc1)NC(=O)[C@H](CCC(=O)O)NC(=O)[C@H](CCCN=C(N)N)NC(=O)[C@H](C)NC(=O)[C@H](C)NC(=O)[C@H](CCC(N)=O)NC(=O)CNC(=O)[C@H](CCC(=O)O)NC(=O)[C@H](CC(C)C)NC(=O)[C@H](Cc1ccc(O)cc1)NC(=O)[C@H](CO)NC(=O)[C@H](CO)NC(=O)[C@@H](NC(=O)[C@H](CC(=O)O)NC(=O)[C@H](CO)NC(=O)[C@@H](NC(=O)[C@H](Cc1ccccc1)NC(=O)[C@@H](NC(=O)CNC(=O)[C@H](CCC(=O)O)NC(=O)[C@H](C)NC(=O)[C@@H](N)Cc1c[nH]cn1)[C@@H](C)O)[C@@H](C)O)C(C)C)[C@@H](C)CC)C(C)C)C(=O)NCC(=O)N[C@@H](CCCCN=C(N)N)C(=O)NCC(=O)O)C(=O)O (stereo partly specified)
